# According to ChEMBL document CHEMBL2401696, “Stereoselective synthesis and anti-proliferative effects on prostate cancer evaluation of 5-substituted-3,4-diphenylfuran-2-ones” (Eur J Med Chem, 2013):
# Calls of active or inactive are those of the source. The rule behind the calls is not given here.
# What was measured:
# PC-3 [1] = assay: Antiproliferative activity against human PC3 cells expressing PCDNA after 72 hrs by MTT assay; assay type: functional, cell-based; details: PC-3, 72 h
# Method in brief: (§1)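 Cells (PC3 and its PCDNA- and SKP2-transfected lines, DU145) grown in RPMI 1640 with 10% FBS; G418 added for transfected lines. Exponential cells seeded 1 × 10⁴/well, 24 h at 37 °C, then fresh medium with compounds at several concentrations for 72 h. MTT 1–3 h at 37 °C, dissolved in 4% HCl/96% isopropanol, absorbance 570 nm. Triplicate per concentration; IC50 from dose–response curves.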
# PC-3 [2] = assay: Antiproliferative activity against human PC3 cells expressing SKP2 after 72 hrs by MTT assay; assay type: functional, cell-based; details: PC-3, 72 h; method in brief: as §1
# DU-145 = assay: Antiproliferative activity against human DU145 cells after 72 hrs by MTT assay; assay type: functional, cell-based; details: DU-145, 72 h; method in brief: as §1
# PC-3 [3] = assay: Antiproliferative activity against human PC3 cells after 72 hrs by MTT assay; assay type: functional, cell-based; details: PC-3, 72 h; method in brief: as §1
# [4] = target: T1, Prostaglandin G/H synthase 2 (Ovis aries) (UniProt P79208); assay: Inhibition of ovine COX-2 assessed as using arachidonic acid as substrate at 10 uM preincubated for 5 mins prior to substrate addition measured after 2 hrs by enzyme immunoassay relative to control; details: in the assay text read “after 2 mins” for “after 2 hrs”
# T1 sequence (whole entry): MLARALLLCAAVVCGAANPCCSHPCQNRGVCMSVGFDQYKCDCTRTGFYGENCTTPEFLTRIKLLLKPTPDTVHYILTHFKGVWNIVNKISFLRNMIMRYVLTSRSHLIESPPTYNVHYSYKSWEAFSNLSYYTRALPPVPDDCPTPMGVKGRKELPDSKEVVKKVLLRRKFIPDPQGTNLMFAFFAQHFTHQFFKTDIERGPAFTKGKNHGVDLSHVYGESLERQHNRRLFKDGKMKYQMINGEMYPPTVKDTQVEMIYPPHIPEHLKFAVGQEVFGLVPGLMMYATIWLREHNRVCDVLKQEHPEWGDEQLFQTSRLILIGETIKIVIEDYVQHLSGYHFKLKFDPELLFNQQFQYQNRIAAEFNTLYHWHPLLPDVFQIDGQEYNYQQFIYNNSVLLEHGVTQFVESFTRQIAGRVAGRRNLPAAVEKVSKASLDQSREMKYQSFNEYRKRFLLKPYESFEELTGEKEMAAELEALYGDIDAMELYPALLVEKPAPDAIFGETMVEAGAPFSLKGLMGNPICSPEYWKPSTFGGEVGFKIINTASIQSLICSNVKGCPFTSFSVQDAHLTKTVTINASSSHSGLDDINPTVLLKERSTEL
# Method in brief: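 Ovine COX-1 or COX-2 with heme in 0.1 M Tris-HCl pH 8.0, 5 mM EDTA, 2 mM phenol; compound (0.001–100 µM final, DMSO stocks) preincubated 5 min at 37 °C, then arachidonic acid added, stopped with 1 M HCl after 2 min. PGF2α (SnCl2 reduction) quantified by competitive EIA at 412 nm; % inhibition vs controls; mean of two determinations.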
# [5] = target: T2, Prostaglandin G/H synthase 1 (Ovis aries) (UniProt P05979); assay: Inhibition of ovine COX-1 assessed as using arachidonic acid as substrate at 10 uM preincubated for 5 mins prior to substrate addition […] by enzyme immunoassay relative to control
# T2 sequence (whole entry): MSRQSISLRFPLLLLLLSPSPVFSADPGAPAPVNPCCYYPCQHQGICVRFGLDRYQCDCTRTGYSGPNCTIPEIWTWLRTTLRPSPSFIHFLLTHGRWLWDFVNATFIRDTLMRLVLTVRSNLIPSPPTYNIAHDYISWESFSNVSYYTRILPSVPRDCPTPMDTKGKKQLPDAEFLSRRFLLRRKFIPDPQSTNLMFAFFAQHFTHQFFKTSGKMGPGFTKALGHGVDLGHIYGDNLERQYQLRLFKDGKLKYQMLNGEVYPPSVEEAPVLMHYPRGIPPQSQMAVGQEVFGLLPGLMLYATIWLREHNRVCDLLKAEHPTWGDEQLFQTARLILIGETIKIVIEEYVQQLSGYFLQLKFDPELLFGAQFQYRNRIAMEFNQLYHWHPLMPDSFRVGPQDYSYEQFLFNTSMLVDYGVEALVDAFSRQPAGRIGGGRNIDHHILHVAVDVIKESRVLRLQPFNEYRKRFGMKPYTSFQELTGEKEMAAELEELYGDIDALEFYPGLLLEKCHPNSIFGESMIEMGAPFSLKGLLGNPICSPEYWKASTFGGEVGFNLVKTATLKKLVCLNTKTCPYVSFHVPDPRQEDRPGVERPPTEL
Structure (SMILES),IC50 (PC-3 [1]) [µM],IC50 (PC-3 [2]) [µM],IC50 (DU-145) [µM],IC50 (PC-3 [3]) [µM],inhibition [4],inhibition [5]
CS(=O)(=O)c1ccc(C2=C(c3ccccc3Cl)C(=O)O/C2=C\c2ccc(F)cc2)cc1,> 50,> 50,–,–,–,–
COc1cc(/C=C2\OC(=O)C(c3ccccc3)=C2c2ccc(S(C)(=O)=O)cc2)cc(OC)c1OC,> 90,> 100,–,–,–,–
CS(=O)(=O)c1ccc(C2=C(c3ccccc3Cl)C(=O)O/C2=C\c2ccco2)cc1,> 50,> 50,–,–,–,–
CS(=O)(=O)c1ccc(C2=C(c3ccccc3Cl)C(=O)O/C2=C\c2cccc3ccccc23)cc1,> 50,> 50,–,–,–,–
COc1cc(/C=C2\OC(=O)C(c3ccccc3)=C2c2ccc(S(C)(=O)=O)cc2)ccc1O,> 125,25.5,> 50,> 50,36.6%,–
CS(=O)(=O)c1ccc(C2=C(c3ccccc3)C(=O)O/C2=C\c2ccc(O)cc2)cc1,25.9,> 50,> 50,> 50,14.4%,–
CS(=O)(=O)c1ccc(C2=C(c3ccccc3Cl)C(=O)O/C2=C\c2ccccc2Cl)cc1,> 50,> 50,–,–,–,–
CC(C)=CCC/C(C)=C\C=C1/OC(=O)C(c2ccccc2)=C1c1ccc(S(C)(=O)=O)cc1,> 50,> 50,–,–,–,–
CS(=O)(=O)c1ccc(C2=C(c3ccc(F)cc3)C(=O)O/C2=C\c2cccc3ccccc23)cc1,20,25.4,> 50,> 50,inactive,–
COC1(C)OC(=O)C(c2ccccc2)=C1c1ccc(S(C)(=O)=O)cc1 (configuration not stated),37.1,20.3,> 50,> 50,–,–
CS(=O)(=O)c1ccc(C2=C(c3ccccc3)C(=O)O/C2=C\c2ccccc2)cc1,> 90,> 90,–,–,–,–
O=c1[nH]cc(F)c(=O)[nH]1 [FLUOROURACIL],31.4,–,–,–,–,–
CS(=O)(=O)c1ccc(C2=C(c3ccc(F)cc3)C(=O)O/C2=C\c2ccc(F)cc2)cc1,> 50,> 50,–,–,–,–
COc1cc(/C=C2\OC(=O)C(c3ccccc3Cl)=C2c2ccc(S(C)(=O)=O)cc2)cc(OC)c1OC,> 50,> 50,–,–,–,–
CS(=O)(=O)c1ccc(C2=C(c3ccc(F)cc3)C(=O)O/C2=C\c2ccc(Br)cc2)cc1,> 50,> 50,–,–,–,–
CS(=O)(=O)c1ccc(C2=C(c3ccc(F)cc3)C(=O)O/C2=C\c2ccccc2Cl)cc1,> 50,> 50,–,–,–,–
CN(C)c1ccc(/C=C2\OC(=O)C(c3ccccc3Cl)=C2c2ccc(S(C)(=O)=O)cc2)cc1,> 50,30.1,> 50,> 50,4.49%,–
CS(=O)(=O)c1ccc(C2=C(c3ccc(F)cc3)C(=O)O/C2=C\c2ccc3c(c2)OCO3)cc1,> 50,> 50,–,–,–,–

Structure (SMILES),IC50 (PC-3 [1]) [µM],IC50 (PC-3 [2]) [µM],IC50 (DU-145) [µM],IC50 (PC-3 [3]) [µM],inhibition [4],inhibition [5]
CS(=O)(=O)c1ccc(C2=C(c3ccc(F)cc3)C(=O)O/C2=C\c2ccc(O)cc2)cc1,25.9,25.7,> 50,> 50,19.5%,–
CS(=O)(=O)c1ccc(C2=C(c3ccccc3)C(=O)O/C2=C\c2cccc([N+](=O)[O-])c2)cc1,> 90,> 100,–,–,inactive,inactive
CS(=O)(=O)c1ccc(C2=C(c3ccccc3)C(=O)O/C2=C\c2ccc(Cl)cc2)cc1,> 50,> 50,–,–,inactive,14.6%
CS(=O)(=O)c1ccc(C2=C(c3ccc(F)cc3)C(=O)O/C2=C\c2ccc(Cl)cc2)cc1,> 50,> 50,–,–,inactive,–
CS(=O)(=O)c1ccc(C2=C(c3ccc(F)cc3)C(=O)O/C2=C\c2ccccc2)cc1,> 50,> 50,–,–,–,–
CS(=O)(=O)c1ccc(C2=C(c3ccccc3Cl)C(=O)O/C2=C\c2ccc(Br)cc2)cc1,> 50,> 50,–,–,–,–
CN(C)c1ccc(/C=C2\OC(=O)C(c3ccccc3)=C2c2ccc(S(C)(=O)=O)cc2)cc1,> 50,> 50,–,–,–,–
CS(=O)(=O)c1ccc(C2=C(c3ccccc3)C(=O)O/C2=C\c2ccc(Br)cc2)cc1,25.2,> 50,> 50,> 50,inactive,–
CS(=O)(=O)c1ccc(C2=C(c3ccc(F)cc3)C(=O)O/C2=C\c2cccc([N+](=O)[O-])c2)cc1,> 50,> 50,–,–,inactive,inactive
CS(=O)(=O)c1ccc(C2=C(c3ccccc3)C(=O)OC2)cc1 [ROFECOXIB],> 50,> 50,200,200,–,–
CS(=O)(=O)c1ccc(C2=C(c3ccc(F)cc3)C(=O)O/C2=C\c2ccco2)cc1,> 50,> 50,–,–,–,–
CS(=O)(=O)c1ccc(C2=C(c3ccccc3)C(=O)O/C2=C\c2ccco2)cc1,> 100,> 100,–,–,inactive,inactive
COc1cc(/C=C2\OC(=O)C(c3ccccc3Cl)=C2c2ccc(S(C)(=O)=O)cc2)ccc1O,> 50,25.1,> 50,> 50,14.9%,–
COc1ccc(/C=C2\OC(=O)C(c3ccc(F)cc3)=C2c2ccc(S(C)(=O)=O)cc2)cc1,> 50,> 50,–,–,inactive,10.2%
CS(=O)(=O)c1ccc(C2=C(c3ccccc3Cl)C(=O)O/C2=C\c2ccc3c(c2)OCO3)cc1,> 50,> 50,–,–,–,–
CC(C)=C1OC(=O)C(c2ccc(F)cc2)=C1c1ccc(S(C)(=O)=O)cc1,> 50,> 50,–,–,–,–
CS(=O)(=O)c1ccc(C2=C(c3ccccc3)C(=O)O/C2=C\c2cccc3ccccc23)cc1,> 50,> 50,–,–,–,–
CC(C)=C1OC(=O)C(c2ccccc2)=C1c1ccc(S(C)(=O)=O)cc1,> 50,> 50,–,–,–,–
